Laboratory results from ChEMBL document CHEMBL1629596, “Antileishmanial activity of 1,3,4-thiadiazolium-2-aminide in mice infected with Leishmania amazonensis” (Antimicrob Agents Chemother, 2009).
The source made the active and inactive calls. The calls are words filed in the database; no cut-off is given here.

Columns and labels:
Leishmania amazonensis [1] = assay: Antileishmanial activity against Leishmania amazonensis infected in CBA/J mouse assessed as reduction of parasite loads in popliteal lymph nodes at 100 mg/kg/day, sc administered 4 weeks after infection 5 dose in a week for 4 weeks measured after 12 weeks; assay type: functional, organism-based; details: Popliteal lymph node
How it was run: (§1)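 Mice were killed at week 12, 4 weeks after treatment ended. Popliteal lymph nodes and spleens were removed aseptically, weighed and homogenized in Schneider's medium + 10% fetal calf serum. Eight serial 1:10 dilutions were plated in triplicate and incubated at 26°C. Titer was the last dilution with ≥1 parasite by microscopy. Groups were seven mice.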

Leishmania amazonensis [2] = assay: Antileishmanial activity against Leishmania amazonensis infected in CBA/J mouse assessed as reduction of foot-pad thickness at 100 mg/kg/day, sc administered 4 weeks after infection 5 dose in a week for 4 weeks measured after 12 weeks; assay type: functional, organism-based
How it was run: (§2)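 Sc dosing started day 27 post-infection, 5 doses/week for 4 weeks. Controls got DMSO/PBS vehicle. Footpad swelling was followed to week 12 and recorded as infected-footpad thickness. Groups were seven mice, reported as mean with standard errors.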

Leishmania amazonensis [3] = assay: Antileishmanial activity against Leishmania amazonensis infected in CBA/J mouse assessed as reduction of parasite loads in spleen at 100 mg/kg/day, sc administered 4 weeks after infection 5 dose in a week for 4 weeks measured after 12 weeks; assay type: functional, organism-based; how it was run: as §1
Leishmania amazonensis [4] = assay: Antileishmanial activity against Leishmania amazonensis infected in CBA/J mouse assessed as reduction of lesion size at 100 mg/kg/day, sc administered 4 weeks after infection 5 dose in a week for 4 weeks measured after 12 weeks; assay type: functional, organism-based; how it was run: as §2
Mus musculus [5] = assay: Toxicity in CBA/J mouse assessed as change in neutrophils count at 22 mg/kg/day, sc administered 5 doses a week for 4 weeks (reference value: 19%); assay type: organism-based; design: route subcutaneous; details: in vivo, 672 h
How it was run: (§3)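 Uninfected mice dosed subcutaneously in DMSO/PBS, 5 doses/week; tail blood taken at week 4 of treatment. Total leukocytes counted in Neubauer chamber; lymphocyte, monocyte and neutrophil values given as percentages.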

Mus musculus [6] = assay: Toxicity in CBA/J mouse assessed as change in monocytes count at 22 mg/kg/day, sc administered 5 doses a week for 4 weeks (reference value: 5%); assay type: organism-based; design: route subcutaneous; details: in vivo, 672 h; how it was run: as §3
Mus musculus [7] = assay: Toxicity in CBA/J mouse assessed as change in lymphocytes count at 22 mg/kg/day, sc administered 5 doses a week for 4 weeks (reference value: 75%); assay type: organism-based; design: route subcutaneous; details: in vivo, 672 h; how it was run: as §3
Leishmania amazonensis [8] = assay: Antileishmanial activity against Leishmania amazonensis infected in CBA/J mouse assessed as reduction of foot-pad thickness at 22 mg/kg/day, sc administered 4 weeks after infection 5 dose in a week for 4 weeks measured after 12 weeks; assay type: functional, organism-based
How it was run: (§4)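 Infected footpad thickness measured as lesion size, followed to week 12 postinfection. Subcutaneous dosing in DMSO/PBS vehicle began 27 days after infection, 5 doses a week for 4 weeks; controls received vehicle alone. Groups of seven mice, mean ± SEM.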

Mus musculus [9] = assay: Toxicity in CBA/J mouse assessed as change in aspartate aminotransferase level at 22 mg/kg/day, sc administered 5 doses a week for 4 weeks (reference value: 51 +/- 6.8 U/ml); assay type: organism-based; design: route subcutaneous; details: in vivo, 672 h
Mus musculus [10] = assay: Toxicity in CBA/J mouse assessed as change in body weight at 22 mg/kg/day, sc administered 5 doses a week for 4 weeks (reference value: 25 g); assay type: organism-based; design: route subcutaneous; details: in vivo, 672 h
Leishmania amazonensis [11] = assay: Antileishmanial activity against Leishmania amazonensis infected in CBA/J mouse assessed as reduction of parasite loads in spleen at 22 mg/kg/day, sc administered 4 weeks after infection 5 dose in a week for 4 weeks measured after 12 weeks; assay type: functional, organism-based
How it was run: (§5)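 Week 12 postinfection (4 weeks after last dose): popliteal lymph nodes and spleens removed aseptically, weighed, homogenized in Schneider's medium + 10% FCS; eight 1:10 serial dilutions in triplicate, incubated at 26°C, read by inverted microscope; titer = last dilution with at least one parasite. Seven animals; subcutaneous dosing in DMSO/PBS, 5 doses/week for 4 weeks.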

Leishmania amazonensis [12] = assay: Antileishmanial activity against Leishmania amazonensis infected in CBA/J mouse assessed as increase of nitric oxide production in lymph node cells at 22 mg/kg/day, sc administered 4 weeks after infection 5 dose in a week for 4 weeks measured after 12 weeks; assay type: functional, organism-based
Leishmania amazonensis [13] = assay: Antileishmanial activity against Leishmania amazonensis infected in CBA/J mouse assessed as reduction of parasite loads in popliteal lymph nodes at 22 mg/kg/day, sc administered 4 weeks after infection 5 dose in a week for 4 weeks measured after 12 weeks; assay type: functional, organism-based; details: Popliteal lymph node; how it was run: as §5
Leishmania amazonensis [14] = assay: Antileishmanial activity against Leishmania amazonensis infected in macrophages assessed as nitric oxide release; assay type: functional, organism-based
Mus musculus [15] = assay: Toxicity in CBA/J mouse assessed as change in alanine aminotransferase level at 22 mg/kg/day, sc administered 5 doses a week for 4 weeks (reference value: 52 +/- 6.2 U/ml); assay type: organism-based; design: route subcutaneous; details: in vivo, 672 h
Mus musculus [16] = assay: Toxicity in CBA/J mouse assessed as change in white blood cell count at 22 mg/kg/day, sc administered 5 doses a week for 4 weeks (reference value: 14 x 10^3 ul); assay type: organism-based; design: route subcutaneous; details: in vivo, 672 h; how it was run: as §3
Leishmania amazonensis [17] = assay: Antileishmanial activity against Leishmania amazonensis infected in CBA/J mouse assessed as reduction of lesion size at 24 mg/kg/day, sc administered 4 weeks after infection 5 dose in a week for 4 weeks measured after 12 weeks; assay type: functional, organism-based; how it was run: as §4
Mus musculus [18] = assay: Toxicity in CBA/J mouse assessed as change in monocytes count at 24 mg/kg/day, sc administered 5 doses a week for 4 weeks (reference value: 5%); assay type: organism-based; design: route subcutaneous; details: in vivo, 672 h; how it was run: as §3
Mus musculus [19] = assay: Toxicity in CBA/J mouse assessed as change in lymphocytes count at 24 mg/kg/day, sc administered 5 doses a week for 4 weeks (reference value: 75%); assay type: organism-based; design: route subcutaneous; details: in vivo, 672 h; how it was run: as §3
Leishmania amazonensis [20] = assay: Antileishmanial activity against Leishmania amazonensis infected in CBA/J mouse assessed as reduction of foot-pad thickness at 24 mg/kg/day, sc administered 4 weeks after infection 5 dose in a week for 4 weeks measured after 12 weeks; assay type: functional, organism-based; how it was run: as §4
Mus musculus [21] = assay: Toxicity in CBA/J mouse assessed as change in white blood cell count at 24 mg/kg/day, sc administered 5 doses a week for 4 weeks (reference value: 14 x 10^3 ul); assay type: organism-based; design: route subcutaneous; details: in vivo, 672 h; how it was run: as §3
Mus musculus [22] = assay: Toxicity in CBA/J mouse assessed as change in body weight at 24 mg/kg/day, sc administered 5 doses a week for 4 weeks (reference value: 25 g); assay type: organism-based; design: route subcutaneous; details: in vivo, 672 h
Mus musculus [23] = assay: Toxicity in CBA/J mouse assessed as change in neutrophils count at 24 mg/kg/day, sc administered 5 doses a week for 4 weeks (reference value: 19%); assay type: organism-based; design: route subcutaneous; details: in vivo, 672 h; how it was run: as §3
Leishmania amazonensis [24] = assay: Antileishmanial activity against Leishmania amazonensis infected in CBA/J mouse assessed as reduction of parasite loads in popliteal lymph nodes at 24 mg/kg/day, sc administered 4 weeks after infection 5 dose in a week for 4 weeks measured after 12 weeks; assay type: functional, organism-based; details: Popliteal lymph node; how it was run: as §5
Mus musculus [25] = assay: Toxicity in CBA/J mouse assessed as change in alanine aminotransferase level at 24 mg/kg/day, sc administered 5 doses a week for 4 weeks (reference value: 52 +/- 6.2 U/ml); assay type: organism-based; design: route subcutaneous; details: in vivo, 672 h
Mus musculus [26] = assay: Toxicity in CBA/J mouse assessed as change in aspartate aminotransferase level at 24 mg/kg/day, sc administered 5 doses a week for 4 weeks (reference value: 51 +/- 6.8 U/ml); assay type: organism-based; design: route subcutaneous; details: in vivo, 672 h
Leishmania amazonensis [27] = assay: Antileishmanial activity against Leishmania amazonensis infected in CBA/J mouse assessed as reduction of parasite loads in spleen at 24 mg/kg/day, sc administered 4 weeks after infection 5 dose in a week for 4 weeks measured after 12 weeks; assay type: functional, organism-based; how it was run: as §5

MEGLUMINE ANTIMONATE
Activity (Leishmania amazonensis [1]): Active
Activity (Leishmania amazonensis [2]): Active
Activity (Leishmania amazonensis [3]): Active
Activity (Leishmania amazonensis [4]): inactive

COc1ccc(/C=C/c2sc(Nc3ccccc3)n[n+]2-c2ccccc2)cc1.[Cl-]
Activity (Mus musculus [5]): 25%
Activity (Mus musculus [6]): 5%
Activity (Mus musculus [7]): 69%
Activity (Leishmania amazonensis [8]): Active
Activity (Mus musculus [9]): 53 U/ml
Activity (Mus musculus [10]): 27 g
Activity (Leishmania amazonensis [11]): Active
Activity (Leishmania amazonensis [12]): Active
Activity (Leishmania amazonensis [13]): Active
Activity (Leishmania amazonensis [14]): Active
Activity (Mus musculus [15]): 57 U/ml
Activity (Mus musculus [16]): 12 ×10³ /uL

C(=C\c1sc(Nc2ccccc2)n[n+]1-c1ccccc1)/c1ccccc1.[Cl-]
Activity (Leishmania amazonensis [17]): inactive
Activity (Mus musculus [18]): 5%
Activity (Mus musculus [19]): 70%
Activity (Leishmania amazonensis [20]): Active
Activity (Mus musculus [21]): 12 ×10³ /uL
Activity (Mus musculus [22]): 26 g
Activity (Mus musculus [23]): 24%
Activity (Leishmania amazonensis [24]): Active
Activity (Mus musculus [25]): 58 U/ml
Activity (Leishmania amazonensis [14]): Active
Activity (Mus musculus [26]): 48 U/ml
Activity (Leishmania amazonensis [27]): Active
